rCAG binder = r(CAG) repeat RNA binding; TO-PRO-1 dye displacement fluorescence; inhibition, % at 3 µM; 1.3% of 370,000 active; AID 651821;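 active = inhibition above the plate cutoff, the mean of all test compounds on that plate plus 3 SD, cut at about 35% in these data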;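 note: 0% = DMSO alone and 100% = 100 µM mitoxantrone as full dye displacement; higher means more dye released from RNA so lower well fluorescence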
UHRF1 MBD2 ctr = UHRF1 methyl-DNA binding inhibition; AID 687016; UHRF1 binding to methylated oligo, TR-FRET; 0.75% of 370,000 active; Q96T88; inhibition, % at 4.4 µM; in the data active = inhibition above about 21%;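 note: UHRF1 SRA domain binding a hemimethylated CpG hairpin DNA probe; 0% = median of test compound wells and 100% = reference inhibitor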
Target sequence (Q96T88 whole entry, looked up, the tested form may be a part): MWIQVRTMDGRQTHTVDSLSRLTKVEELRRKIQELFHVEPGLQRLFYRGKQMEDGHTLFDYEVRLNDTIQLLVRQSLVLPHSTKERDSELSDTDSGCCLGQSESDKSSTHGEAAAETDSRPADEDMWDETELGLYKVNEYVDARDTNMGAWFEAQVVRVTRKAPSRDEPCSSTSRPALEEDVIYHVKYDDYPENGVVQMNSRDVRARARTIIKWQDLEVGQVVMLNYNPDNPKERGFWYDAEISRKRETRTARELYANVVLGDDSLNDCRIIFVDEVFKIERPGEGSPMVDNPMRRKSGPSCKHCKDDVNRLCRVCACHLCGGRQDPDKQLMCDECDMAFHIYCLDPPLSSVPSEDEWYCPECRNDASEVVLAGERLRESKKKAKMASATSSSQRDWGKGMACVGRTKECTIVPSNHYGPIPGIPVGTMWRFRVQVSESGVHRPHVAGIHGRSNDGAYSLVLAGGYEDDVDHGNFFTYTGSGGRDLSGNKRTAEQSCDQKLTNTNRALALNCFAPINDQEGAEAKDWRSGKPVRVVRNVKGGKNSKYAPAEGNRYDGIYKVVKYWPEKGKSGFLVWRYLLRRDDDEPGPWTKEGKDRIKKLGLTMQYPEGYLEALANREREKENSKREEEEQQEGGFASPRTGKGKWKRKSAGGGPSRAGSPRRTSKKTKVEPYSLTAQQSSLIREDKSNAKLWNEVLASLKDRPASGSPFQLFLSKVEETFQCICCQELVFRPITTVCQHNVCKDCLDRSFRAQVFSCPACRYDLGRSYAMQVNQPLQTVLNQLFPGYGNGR
MBD2 inh = inhibitors of human MBD2 binding to methylated oligonucleotide | Q9UBB5 | 0.31% of 370,000 active | AID 686964 | TR-FRET | inhibition, % at 4.4 µM; in the data active = inhibition above about 13%
ATG4B inhibitor = inhibitors of human ATG4B cysteine protease. Q9Y4P1. ATG4B cleavage of LC3-PLA2, NBD-HPC fluorescence, 1 h. inhibition, % at 8.33 µM. 0.51% of 340,000 active. AID 504462; in the data active = inhibition above about 40%
LEDGF integ inh = blocks HIV-1 LEDGF/p75-dependent DNA integration; TR-FRET IN-LEDGF/p75 DNA integration, Eu/Cy5; inhibition, % at 3.7 µM; 0.64% of 370,000 active; AID 743269;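 active = inhibition above the screen-wide mean plus 3 SD, cut at about 13% in these data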;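 note: signal is the Cy5 over europium emission ratio at 671 and 618 nm; 0% = plate median of compound wells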
CSN deneddyl inh = blocks human CSN-mediated cullin deneddylation; Q92905; Purified CSN, SCF-Nedd8-OG deneddylation, fluorescence polarization; inhibition, % at 12.5 µM; 0.38% of 360,000 active; AID 651999;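 active = pattern-corrected inhibition above about 35%, with an unprinted fluorescence ratio check between 0.5 and 1.5, limit read from the data, passing the limit was not always enough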;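 note: 0% = enzyme with substrate and 100% = substrate without enzyme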
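test system = HEK293T-derived human Csn5 enzyme | amount = 0.24 nM Csn5 enzyme, final concentration | medium = Tris/NaCl/DTT buffer, pH 7.5 | schedule = 90 min reaction at room temperature | signal = FP | evaluation = inhibition of Csn5 cleavage, % | compound dosing = single dose of 12.5 µM compound with 0.25% DMSO | probe or stimulus = 10 nM SCFSkp2-Nedd8OG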
ATG4B conf = ATG4B (human) inhibition, single-dose confirmed; shares compounds with ATG4B inhibitor; ATG4B protease fluorescent substrate cleavage assay; inhibition, % at 8.33 µM; 92% of 320 active; in the data active = inhibition above about 39%
PLA2 counter = PLA2 (human) inhibition in ATG4B counter-screen; shares compounds with ATG4B inhibitor; AID 588402; purified PLA2, NBD-C6-HPC fluorescence, 45 min; 66% of 1,600 active; inhibition, % at 8.33 µM; in the data active = inhibition above about 50%
* marks the source's active call; other numbers are inactive results; i = inactive; . = not tested or not shown. A selection: hits, their analogues and other compounds. The true share with any hit is near 3.1%.

SMILES	rCAG binder	UHRF1 MBD2 ctr	MBD2 inh	ATG4B inhibitor	LEDGF integ inh	CSN deneddyl inh	others
C#CCOCCOCCOCCNc1nc(N2CCN(C(=O)CCCCCCCCCCNC(=O)[C@H]([C@@H](C)CC)n3cc(CCCCN=C(N)N)nn3)CC2)nc(N2CCN(C(=O)CCCCCCCCCCNC(=O)[C@H](CCCCN)n3cc(C)nn3)CC2)n1	.	.	.	57*	.	.	ATG4B conf=28;PLA2 counter=28
COC(=O)c1ccc2nc(-c3ccc(F)cc3)c(Cc3ccsc3)n2c1	11	24*	6	.	4	-3
CCC12CN3CCN(CC(C3)/C1=N\NC(=O)Nc1ccccc1)C2	0	-1	-5	0	-2	2
CN1C(=O)C(N=Nc2ccccc2C(=O)O)N(C)C1=S (stereo unspecified)	1	-6	-7	41*	-5	8	ATG4B conf=70*;PLA2 counter=40
CC1CC(C)CN(C(=O)c2ccc3ccccc3c2)C1 (stereo unspecified)	-4	-1	-2	54*	0	-7	PLA2 counter=50*
CC(C)CN1CCN(Cc2cn(C)c3ccccc23)CC1CCO (stereo unspecified)	-6	26*	0	-1	-1	-2
C/C(=N/NC(=O)c1ccoc1C)c1cccs1	0	-2	3	.	5	.
Cc1ccccc1NC(=S)NCCSc1ccc(Cl)cc1	5	4	1	45*	4	1	PLA2 counter=51*
COc1ccc(/C=C(\NC(=O)c2ccc(OC)cc2)C(=O)Nc2cccc(C(=O)O)c2)cc1	18	5	3	8	-7	2
CC(C)(C)c1nc(SCC(=O)c2ccccc2)c2ccccc2n1	-2	1	4	51*	-3	6	ATG4B conf=70*;PLA2 counter=32
Cc1ccc(CNc2nc(C)nc3sc4c(c23)CCC4)cc1	5	-2	-2	36	0	3
Cc1ccc(NC(=O)C2CCCN(c3nnc(-n4cccc4)s3)C2)c(C)c1 (stereo unspecified)	4	0	1	.	-1	.
O=C(NCCc1ccc(Cl)cc1Cl)c1ccc2nc[nH]c2c1	-3	2	-2	43*	-6	3	PLA2 counter=51*
O=C(NNC(=O)c1cccc(-n2cccc2)c1)c1ccccc1	2	1	4	3	2	-1
COc1cc(C2C(C#N)=C(N)OC3=C2C(=O)CC(C)(C)C3)cc2c1OCO2 (stereo unspecified)	20	30*	1	4	10	12
Cc1cccc(C)c1NC(=O)COC(=O)c1c2c(nc3ccccc13)/C(=C\c1ccc3c(c1)OCO3)CCC2	i	-26	-9	44*	5	-70	PLA2 counter=16
N#Cc1ccccc1NC(=O)c1ccc2c(Cl)c3c(nc2c1)CCCC3	9	4	-1	48*	0	3	PLA2 counter=49
CC(C)CNC(=O)CC1Oc2ccccc2NC1=O (stereo unspecified)	-1	1	1	.	-4	.
O=C(NCc1ccco1)O[C@H]1CC[C@@]23CCCN2C(=O)CCC[C@H]3C1	.	1	1	.	-2	.
CSc1nc2c(c(=O)[nH]1)C(c1ccc(C(F)(F)F)cc1)CC(=O)N2 (stereo unspecified)	-2	2	-2	-8	6	-8
FC(F)Oc1ccc(NC(=S)NC2CCSc3ccccc32)cc1 (stereo unspecified)	7	-2	-1	59*	0	5	PLA2 counter=57*
O=C(CSc1nnc(-c2ccc(Br)o2)n1Cc1ccccc1)c1ccccc1F	-3	-1	4	57*	0	5	PLA2 counter=57*
Cc1ccccc1CS(=O)(=O)Cc1ccc(C(=O)Nc2ccc(F)cc2F)o1	3	6	0	.	1	.
COc1ccc(S(=O)(=O)N2CCC(C(=O)N3CCc4ccccc4C3)CC2)cc1C	2	-4	3	56*	4	2	PLA2 counter=50*
Cc1c(Cl)cccc1NS(=O)(=O)c1ccc2c(c1)C1C=CCC1C(c1ccc(C(=O)O)cc1)N2 (stereo unspecified)	.	.	.	101*	.	28	PLA2 counter=92*
SMILES	rCAG binder	UHRF1 MBD2 ctr	MBD2 inh	ATG4B inhibitor	LEDGF integ inh	CSN deneddyl inh	others
Oc1ccccc1C=Nn1c(-c2ccccc2F)n[nH]c1=S	10	3	-2	.	3	.
C[C@H]1[C@@H](OC(=O)Nc2cc(Cl)ccc2Cl)CC[C@@]23CCCN2C(=O)CCC[C@@H]13	.	2	-5	.	3	.
O=C1CCCN1CC1CCN(Cc2nc(CC3CC3)no2)CC1	-2	1	0	4	0	-3
O=C(/C=C/c1ccncc1)c1cc(Cl)ccc1O	6	0	2	-5	3	7
COC(=O)C1=C(C)N(Cc2cccnc2)C(=O)/C1=C\c1sccc1C	-1	2	3	42*	-1	7	PLA2 counter=54*
Cc1ccc2c(c1)-c1c(cnn1CC(=O)NCCc1ccc(Cl)cc1)CO2	0	1	2	.	-3	.
Cc1cc(C(F)(F)F)nn1CC(=O)NNC(=S)Nc1ccc(Cl)cc1	17	-2	0	-2	1	2
C[C@H]1[C@@H](OC(=O)Nc2ccccc2Cl)CC[C@@]23CCCN2C(=O)CCC[C@@H]13	.	-1	-1	.	-3	.
CC(C)(N[C@@H](Cc1c[nH]c2ccccc12)C(=O)NCCCc1ccccc1)C(=O)NCc1ccccc1	.	-2	2	.	3	.
Cc1ccc(-n2nnnc2SCC(=O)Nc2ccccc2-c2ccccc2)cc1C	0	2	-2	52*	0	9	PLA2 counter=48
FC(F)(F)c1cccc(NC(=S)NCc2ccccc2)c1	2	2	-2	59*	-2	-1	PLA2 counter=62*
CCOC(=O)/C=C/C(=O)Nc1cccc([N+](=O)[O-])c1	.	.	.	-3	.	-16
C=CCn1c(COc2ccccc2-c2ccccc2)nnc1SCC(=O)NC(=O)NCc1ccco1	2	5	3	75*	-3	-3	PLA2 counter=85*
CCCCCc1ccc(NC(=O)O[C@@H]2CC[C@@]34CCCN3C(=O)CCC[C@H]4C2)cc1	.	1	-1	.	-5	.
Cc1nn(CCCC(=O)Nc2cc(Oc3ccccc3)cc([N+](=O)[O-])c2)c(C)c1[N+](=O)[O-]	10	0	-2	53*	-4	2	PLA2 counter=63*
Cc1cccc(-c2cccc3c4c([nH]c23)[C@@H]2C[C@H](N(C)C(=O)NC3CCCCC3)[C@H]([C@H](C)O)C(=O)N2CC4)c1	12	2	4	.	-2	.
CCN1C(C(=O)c2ccccc2)=C(Nc2ccccc2C)c2ccccc2S1(=O)=O	6	0	4	51*	0	-9	PLA2 counter=55*

Assay outcomes as filed in PubChem.
